Reference: ChEMBL document CHEMBL3243957, “Synthesis and screening of 8-(4'-thiazolyl)purines” (J Med Chem, 1978)
The source made the active and inactive calls. The rule behind the calls is not given here.

Legend:
Lymphocyte [1] = experiment: Inhibition of phytohemagglutinin-induced human lymphocytes proliferation at 100 ug/ml by [3H]thymidine incorporation assay; assay type: functional, cell-based
Summary of the method: (§1)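 Lymphocytes were cultured with compound at 1, 10 and 100 µg/mL, with or without a suboptimal concentration of the lectin mitogen phytohemagglutinin. Proliferation was read as tritiated thymidine incorporation.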

Mus musculus [2] = experiment: Antitumor activity against mouse S180J cells allografted in CD-1 mouse assessed as tumor regression at 10 to 100 mg/kg, ip administered six times in consecutive days starting day after tumor cell inoculation measured 42 days after start of drug treatment; assay type: functional, organism-based
Summary of the method: (§2)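 Female CD-1 mice, in groups of six, were inoculated with 7.5 × 10^5 tumor cells. Starting the day after inoculation, the agent was given ip as a carboxymethylcellulose suspension in saline, once daily for six consecutive days, at different dosages.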

Lymphocyte [3] = experiment: Immunopotentiation activity in human lymphocytes assessed as increase in cell proliferation at 1 to 100 ug/ml by [3H]thymidine incorporation assay in absence of mitogen phytohemagglutinin; assay type: functional, cell-based; summary of the method: as §1
Lymphocyte [4] = experiment: Immunopotentiation activity in human lymphocytes assessed as increase in cell proliferation at 1 to 100 ug/ml by [3H]thymidine incorporation assay in presence of mitogen phytohemagglutinin; assay type: functional, cell-based; summary of the method: as §1
Mus musculus [5] = experiment: Antitumor activity against mouse S180J cells allografted in CD-1 mouse assessed as tumor regression at 4 mg/kg, ip administered six times in consecutive days starting a day after tumor cell inoculation measured 42 days after start of drug treatment; assay type: functional, organism-based; set-up: dose 4 mg/kg; summary of the method: as §2
Mus musculus [6] = experiment: Antitumor activity against AKR mouse leukemia assessed as increase in survival time at 0.2 to 20 mg/kg, po; assay type: functional, organism-based
Summary of the method: (§3)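 AKR leukemia-bearing mice were dosed at 0.2, 2.0 and 20 mg/kg, each given by intraperitoneal, oral or subcutaneous routes. The read-out was increase in survival time.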

Mus musculus [7] = experiment: Antitumor activity against mouse S180J cells allografted in ip dosed CD-1 mouse assessed as tumor regression administered six times in consecutive days starting a day after tumor cell inoculation measured 42 days after start of drug treatment; assay type: functional, organism-based; summary of the method: as §2
Mus musculus [8] = experiment: Antitumor activity against AKR mouse leukemia assessed as increase in survival time at 0.2 to 20 mg/kg, sc; assay type: functional, organism-based; summary of the method: as §3
Mus musculus [9] = experiment: Antitumor activity against mouse S180J cells allografted in CD-1 mouse assessed as tumor regression at 16 mg/kg, ip administered six times in consecutive days starting a day after tumor cell inoculation measured 42 days after start of drug treatment; assay type: functional, organism-based; set-up: dose 16 mg/kg; summary of the method: as §2
Mus musculus [10] = experiment: Antitumor activity against mouse S180J cells allografted in CD-1 mouse assessed as tumor regression at 32 mg/kg, ip administered six times in consecutive days starting a day after tumor cell inoculation measured 42 days after start of drug treatment; assay type: functional, organism-based; set-up: dose 32 mg/kg; summary of the method: as §2
Mus musculus [11] = experiment: Antitumor activity against mouse S180J cells allografted in CD-1 mouse assessed as tumor regression at 1 mg/kg, ip administered six times in consecutive days starting a day after tumor cell inoculation measured 42 days after start of drug treatment; assay type: functional, organism-based; set-up: dose 1 mg/kg; summary of the method: as §2
Mus musculus [12] = experiment: Antitumor activity against AKR mouse leukemia assessed as increase in survival time at 0.2 to 20 mg/kg, ip; assay type: functional, organism-based; summary of the method: as §3
Mus musculus [13] = experiment: Toxicity in mouse L1210 cells allografted mouse up to 500 mg/kg administered qd for 5 days; assay type: organism-based; set-up: dose 500 mg/kg; conditions: in vivo, 120 h
L1210 = experiment: Antitumor activity against mouse L1210 cells allografted in mouse assessed as increase in host survival time at 125 mg/kg administered qd for 6 days relative to control; assay type: functional
Summary of the method: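 L1210 mouse leukemia in mice, dosed daily (qd) over a 1 to 125 mg/kg range. Read-out was survival time of treated versus control mice, given as % T/C. Procedure follows previously described methods.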

Human alphaherpesvirus 1 [14] = experiment: Antiviral activity against HSV-1 infected in african green monkey Vero cells assessed as inhibition of viral replication at 100 ug/ml (reference value: 1.2 x 10^6 PFU/ml); assay type: functional
Human alphaherpesvirus 1 [15] = experiment: Antiviral activity against HSV-1 infected in african green monkey Vero cells assessed as inhibition of viral replication at 10 ug/ml (reference value: 1.2 x 10^6 PFU/ml); assay type: functional
Human alphaherpesvirus 1 [16] = experiment: Antiviral activity against HSV-1 infected in african green monkey Vero cells assessed as inhibition of viral replication at 1 ug/ml (reference value: 1.2 x 10^6 PFU/ml); assay type: functional
Mus musculus [17] = experiment: Antitumor activity against mouse S180J cells allografted in CD-1 mouse assessed as tumor regression at 30 mg/kg, ip administered six times in consecutive days starting a day after tumor cell inoculation measured 42 days after start of drug treatment; assay type: functional, organism-based; set-up: dose 30 mg/kg; summary of the method: as §2
Human alphaherpesvirus 1 [18] = experiment: Antiviral activity against HSV-1 infected in african green monkey Vero cells assessed as inhibition of viral replication at 1 ug/ml (reference value: 2.7 x 10^5 PFU/ml); assay type: functional
Human alphaherpesvirus 1 [19] = experiment: Antiviral activity against HSV-1 infected in african green monkey Vero cells assessed as inhibition of viral replication at 100 ug/ml (reference value: 2.7 x 10^5 PFU/ml); assay type: functional
Human alphaherpesvirus 1 [20] = experiment: Antiviral activity against HSV-1 infected in african green monkey Vero cells assessed as inhibition of viral replication at 10 ug/ml (reference value: 2.7 x 10^5 PFU/ml); assay type: functional
Mus musculus [21] = experiment: Antitumor activity against mouse S180J cells allografted in CD-1 mouse assessed as tumor regression at 100 mg/kg, ip administered six times in consecutive days starting a day after tumor cell inoculation measured 42 days after start of drug treatment; assay type: functional, organism-based; set-up: dose 100 mg/kg; summary of the method: as §2

SMILES: c1ncc2nc(-c3cscn3)[nH]c2n1
- inhibition (Lymphocyte [1]): Active
- inhibition (Mus musculus [2]): inactive
- Activity (Lymphocyte [3]): inactive
- Activity (Lymphocyte [4]): inactive

SMILES: Sc1ncnc2[nH]c(-c3cscn3)nc12
- inhibition (Mus musculus [5]): inactive
- Activity (Mus musculus [6]): inactive
- inhibition (Mus musculus [7]): Active
- Activity (Mus musculus [8]): inactive
- inhibition (Mus musculus [9]): inactive
- inhibition (Mus musculus [10]): inactive
- inhibition (Lymphocyte [1]): Active
- inhibition (Mus musculus [11]): inactive
- Activity (Lymphocyte [3]): inactive
- Activity (Lymphocyte [4]): inactive
- Activity (Mus musculus [12]): inactive

SMILES: ONc1ncnc2[nH]c(-c3cscn3)nc12
- Activity (Mus musculus [13]): Non-toxic
- T/C (L1210): 129%

SMILES: Clc1ncnc2[nH]c(-c3cscn3)nc12
- PFU/ml (Human alphaherpesvirus 1 [14]): 2200000
- inhibition (Lymphocyte [1]): Active
- Activity (Lymphocyte [3]): inactive
- PFU/ml (Human alphaherpesvirus 1 [15]): 2500000
- PFU/ml (Human alphaherpesvirus 1 [16]): 4000000
- Activity (Lymphocyte [4]): inactive

SMILES: Oc1ncnc2[nH]c(-c3cscn3)nc12
- inhibition (Lymphocyte [1]): Active
- Activity (Lymphocyte [3]): inactive
- Activity (Lymphocyte [4]): inactive

SMILES: Nc1ncnc2[nH]c(-c3cscn3)nc12
- inhibition (Mus musculus [17]): inactive
- PFU/ml (Human alphaherpesvirus 1 [18]): 320000
- inhibition (Lymphocyte [1]): Active
- inhibition (Mus musculus [2]): inactive
- Activity (Lymphocyte [3]): inactive
- PFU/ml (Human alphaherpesvirus 1 [19]): 920000
- PFU/ml (Human alphaherpesvirus 1 [20]): 850000
- Activity (Lymphocyte [4]): inactive

SMILES: Nc1nc(S)c2nc(-c3cscn3)[nH]c2n1
- inhibition (Mus musculus [17]): inactive
- inhibition (Mus musculus [7]): Active
- PFU/ml (Human alphaherpesvirus 1 [14]): 820000
- inhibition (Mus musculus [21]): inactive
- inhibition (Lymphocyte [1]): Active
- Activity (Lymphocyte [3]): inactive
- PFU/ml (Human alphaherpesvirus 1 [15]): 5300000
- PFU/ml (Human alphaherpesvirus 1 [16]): 3500000
- Activity (Lymphocyte [4]): inactive
